Test system: MS2 coat protein
Assay: apparent Kd, MS2 coat protein; higher = weaker binding; RNA-MaP array
How it was run: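 RNA designs were transcribed from sequenced DNA templates on an Illumina sequencing chip and then incubated at room temperature with fluorescently labeled MS2 coat protein at 1.5 nM to 3 μM, with or without input ligand, in Tris-HCl pH 7.5 buffer containing KCl, MgCl2, BSA, DTT, tRNA and Tween20. Incubation lasted 0.8–1.5 h at the lowest protein concentrations and 10–20 min at the highest. Apparent Kd is the median of binding-curve fits made for each cluster. Designs measured on fewer than 10 clusters were excluded.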

[1] = designed as: ON switch for flavin mononucleotide, no ligand
[2] = ligand present: flavin mononucleotide, designed as: ON switch for flavin mononucleotide
[3] = designed as: OFF switch for theophylline, no ligand
[4] = ligand present: theophylline, designed as: OFF switch for theophylline
[5] = designed as: OFF switch for flavin mononucleotide, no ligand
[6] = ligand present: flavin mononucleotide, designed as: OFF switch for flavin mononucleotide
[7] = designed as: OFF switch for tryptophan, no ligand
[8] = ligand present: tryptophan, designed as: OFF switch for tryptophan

GCCACGCUAGAAGGAUAUUUGCCAUAAGUACGGAAAGAAGGUCUCGCCGGAUCGAACAUGAGGAUCACCCAUGUGUGGGUCAGA
apparent Kd [1]: 43.8 nM
apparent Kd [2]: 26 nM

UAGCGAUCUCGUUAAAGGAUCCCAUUUGAUACCAGAGAACUUUGCCUCCCUUGGCAGCAAGUGACAUGAGGAUCACCCAUGUUGA
apparent Kd [3]: 16.2 nM
apparent Kd [4]: 23.9 nM

AUAACUGCAGGAUAUACAGGAACGCCUAGAAGGAUCCUGGAACAUGAGGAUCACCCAUGUAGAAGGGCACGUUU
apparent Kd [5]: 12.3 nM
apparent Kd [6]: 14.4 nM

UCAUUGAGAGUCAUCCAGCGUUAAUGGGAUACCAGAGUUCUUUUACUCCCUUGGCAGCCCGGAACAUGAGGAUCACCCAUGUCUG
apparent Kd [3]: 34.9 nM
apparent Kd [4]: 80.8 nM

UCGGUUUGUGCAGGAUAUGCUUACACCCUAGAGGCAGAAGGGCAUAUCACAUGAGGAUCACCCAUGUACAAUCGUCCAAGGGCA
apparent Kd [1]: 29.8 nM
apparent Kd [2]: 23.4 nM

UAACAUUGCUAGAAGGGCGGUCAUCAGAUGGCCGCAGGAUAUAGACAUGAGGAUCACCCAUGUGAAGGGCAGGUUGUUCUAGUU
apparent Kd [1]: 18.1 nM
apparent Kd [2]: 22.5 nM

CCGAUAAUCAAACAUGAGGAUCACCCAUGUUCUGGACGGUUCGAGGAUAUGGCACAAGGUAUCUUCCAGAAGGCGAGCCGGUGA
apparent Kd [1]: 8.04 nM
apparent Kd [2]: 5.98 nM

GGUUCCUCAACGGCCGCCACUUACUGGAUUAGUGGACCUACUUGCAACAUGAGGAUCACCCAUGUAAGGACCGGGUUGCUCCCAA
apparent Kd [7]: 68.2 nM
apparent Kd [8]: 79.2 nM

ACAUGAGGAUCACCCAUGUAAACAAGGUUGGAGACCCGCAAUGAGGAUAUCAUAAAGAAACCCAAUGAGAAGGCAUGAUCACAA
apparent Kd [1]: 22.3 nM
apparent Kd [2]: 17.2 nM

AACAGAAGACAGGAUAUUACUUAACCAGUAUUGUAAGAAGGGUCGACAUGAGGAUCACCCAUGUGAUCAUACUG
apparent Kd [5]: 48.8 nM
apparent Kd [6]: 47 nM

AUGAGAUGAGGAUAUACUGGGUCCGCAUUAGAAACUUAUCAACAUGAGGAUCACCCAUGUAGAAGGCAUGUGAG
apparent Kd [5]: 25.4 nM
apparent Kd [6]: 83.2 nM

AUAGUGUAAGGAUAUGUAGAGAGCUAGAAAAUACAAACAAUACAGAAGGUACAUGAGGAUCACCCAUGUGAUUG
apparent Kd [5]: 14.4 nM
apparent Kd [6]: 26.3 nM

AAGGAGGAGCAAGGAUAUCAGUGUAUACGCCACAUGAGGAUCACCCAUGUCCGGAGCGAGAUUCCUGAGAAGGUGCCGCCUAGC
apparent Kd [1]: 7.25 nM
apparent Kd [2]: 6.47 nM

UCUCAUAUGGAAGGAUAUCAUACCUUGUCGAGAUGAGAAGGUCCGUAUGGACAUAACAUGAGGAUCACCCAUGUUUCUUGUGUU
apparent Kd [1]: 188 nM
apparent Kd [2]: 128 nM

AUAUAAUCAGGAUAUACAUGUUUCUUUAACACCGAGGCCGUACAUGAGGAUCACCCAUGUAGAAGGGAUUGCGG
apparent Kd [5]: 6.95 nM
apparent Kd [6]: 6.32 nM

CGGGUAACCGAGAAGGACUUAAGACUACGUUAAGUAGGAUAUCGAUUUGUUACAUGAGGAUCACCCAUGUCUGGUCUUGACCGC
apparent Kd [5]: 8.66 nM
apparent Kd [6]: 9.67 nM

UCACUGUUAGGAUAUCUCAUAGCAGUAGGUCAGCUAUUUUGAGAGAAGGAACAUGAGGAUCACCCAUGUAAAUA
apparent Kd [5]: 19.6 nM
apparent Kd [6]: 84.7 nM

UCAUAGUCAGGAUAUUUAUUUGGCGGAGACUGCGGCCACCGAAAGAAGGGACAUGAGGAUCACCCAUGUAUCGG
apparent Kd [5]: 16.3 nM
apparent Kd [6]: 26.9 nM

AGAAUGACAAAAUUGCAACAUGAGGAUCACCCAUGUGAUACAAGAAGGACAAACCGCUCAAGAGUGUAGGAUAUUGUGGAAAUC
apparent Kd [1]: 25.6 nM
apparent Kd [2]: 19.6 nM

GGUGAUUUCCGACGUUUACAUGAGGAUCACCCAUGUAGGUAGAAGGAUAUGUGUAAAAUUGAUAAACAGAAGGUCUUCCGAAUA
apparent Kd [5]: 12.2 nM
apparent Kd [6]: 49.3 nM

CGACGAUCAGAAGGAUAUUAAAUCGUCAAUCUCGUGACAUGAGGAUCACCCAUGUAGCCCGUGGUUAAGAAGGUCUUGGUUGUG
apparent Kd [5]: 92.4 nM
apparent Kd [6]: 58 nM

AGUCCUCUGUACCCUGAUGCCCUCACUUUACGAGGACCGGUACGGCCGCCACUCGAAUCCCAACAUGAGGAUCACCCAUGUCGAC
apparent Kd [7]: 34.8 nM
apparent Kd [8]: 39.7 nM

GUGCACAUGAGGAUCACCCAUGUCUGUGUAUUCCUGCUACCAGAGGAUAUGGCGUGCGUAGCUUACCAGAAGGCUGGUUGUAUC
apparent Kd [5]: 30 nM
apparent Kd [6]: 13.4 nM

GGAAUGUGAGGAUAUGUUAAGAAGGCGCGACGUUGGGAGACACAGAAGGCACAUGAGGAUCACCCAUGUUAUGA
apparent Kd [5]: 23.2 nM
apparent Kd [6]: 31.1 nM

AUUGAACGUGCAGGAUAUCAAAACCGGAAUCGUUGAGAAGGGCAGUAAUCGGAGAGCACAUGAGGAUCACCCAUGUUCAAUCGA
apparent Kd [1]: 15.9 nM
apparent Kd [2]: 9.32 nM

UAUUAGUUAGAGAAGGUCCUUAGGCCGCGUAAGGAAGGAUAUCUGCAUCACGGGCCUCUGGCAACAUGAGGAUCACCCAUGUGG
apparent Kd [5]: 96.8 nM
apparent Kd [6]: 156 nM

GCUUUAUUAGGAUAUGUAACCGUUAACAUGAGGAUCACCCAUGUUGAUUCUCAAGAGACCACAGAAGGAAUAAAAG
apparent Kd [5]: 289 nM
apparent Kd [6]: 240 nM

GUUCCCUCACAGAAGGAGUGUGUUAGUUGCACAUGAGGAUCACCCAUGUAAUAAACACGUGGCCACUAGGAUAUGUUAAACUGC
apparent Kd [1]: 12.9 nM
apparent Kd [2]: 10.8 nM

AACAGACGAGACGAUACCAGUCUCUUAGCGCACAUGAGGAUCACCCAUGUUGGCAAGCUCGACCCUUGGCAGCGUACCUUUGAUC
apparent Kd (designed as: ON switch for theophylline, no ligand): 24.4 nM
apparent Kd (ligand present: theophylline, designed as: ON switch for theophylline): 14 nM

AAAACAUGAGGAUCACCCAUGUUGAUCAAACACCAGACCAAGAGAAGGAUCAGCACCGAGUGAUGAAAGGAUAUCUAUUAACGG
apparent Kd [1]: 39.2 nM
apparent Kd [2]: 23.8 nM

AAUCGCCGUAAGAAGGCCACAUAAACAUGAGGAUCACCCAUGUACAGGCGACCUUUAUAUAAUGUGGAGGAUAUUAACUGCUUC
apparent Kd [5]: 36.2 nM
apparent Kd [6]: 90.5 nM

UGUUACAUGAGGAUCACCCAUGUCAGAUGGUCUGGCUAUUACAGAAGGAAUAAAGAACGUCGAGAUUAGGAUAUGUGUAGAUGA
apparent Kd [1]: 40.9 nM
apparent Kd [2]: 31.8 nM

GCGGUACAUGAGGAUCACCCAUGUGAUUUAACAGGUUUCAUCAGAAGGACUCACGGUUUGCGACAGUAGGAUAUGAAGGGUAAG
apparent Kd [1]: 34.6 nM
apparent Kd [2]: 24.6 nM

GCCGCCGGUGCUUCAUUCCCUGAGCGACGGCGAGGACCGGUACGGCCGCCACUCGGCUCGGUACAUGAGGAUCACCCAUGUCUUU
apparent Kd [7]: 44.7 nM
apparent Kd [8]: 54.5 nM

GUGUGGCGCUCAGGAUAUAGAAGGUCGCUAGUUCUAGAAGGGAGCAACGAGGUACCACAUGAGGAUCACCCAUGUUUGGUUGAC
apparent Kd [5]: 15.4 nM
apparent Kd [6]: 13.3 nM

GUUUUGCGAAUAGGAUAUAGUAAUGAUUCAGGAAGCCUGAACAUGAGGAUCACCCAUGUGCCAUCCUAGAAGGAUUCGCACGUG
apparent Kd [1]: 359 nM
apparent Kd [2]: 186 nM

Reference: the EternaBench riboswitch data
